Reference: PMC2648812 (Journal of computer-aided molecular design, 2008)
Entries after “also recorded” stand apart in the source; their conditions may differ. Non-standard residues stand in square brackets, D forms with d. Residues, ends and D or L forms follow the SMILES beside them. ξ: configuration not given here. ξT = CC(O)C(N)C(=O)O

Legend:
[1] = biological target: T1, mouse Dvl1 PDZ domain (Mus musculus, UniProt P51141); assay: 15N HSQC NMR chemical shift perturbation titration; type: binding
T1 sequence (P51141 247-341): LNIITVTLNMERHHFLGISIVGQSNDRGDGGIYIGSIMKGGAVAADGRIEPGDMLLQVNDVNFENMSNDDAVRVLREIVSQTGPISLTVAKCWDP
Summary of the method: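 15N-labeled mouse Dvl1 PDZ domain (residues 247-341) at 0.2-0.3 mM in 100 mM potassium phosphate pH 7.5, 10% D2O, 0.5 mM EDTA; 15N HSQC at 600 MHz, 25 °C. Five titration points (ligand:protein 1 to 15); Arg322 shift perturbation tracked, reported at about 10 equivalents. One-site model with dilution correction and two-parameter nonlinear least-squares fit gave KD. μM values were rescaled against the reference inhibitor's earlier fluorescence KD.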

[2] = biological target: PDZ domain; details: fluorescence spectroscopy, earlier studies; cited from earlier work
[3] = test system: Wnt signaling (second axis formation); details: Xenopus, Wnt3A upstream of Dvl; cited from earlier work
[4] = test system: PDZ domain; details: previous virtual screening; cited from earlier work

Row | SMILES | Kd [1] | Δδ chemical shift perturbation changes of Arg322 ([1]; 10.4 equivalents of NSC668036) | Exchange regime (in words) ([1]; NMR titration of 15N-labeled PDZ domain) | difference between KDs by NMR and by fluorescence ([1]; NSC668036, NMR KD versus fluorescence KD) | Exchange regime ([1]; from intermediate exchange (++++) to fast exchange (+) with the PDZ domain) | Kd [2] | second axis formation induced by Wnt3A [3] | binding to the PDZ domain [4]
1 | CC(NC(=O)C(OC(=O)C(C)NC(=O)OC(C)(C)C)C(C)C)C(=O)OC(C(=O)O)C(C)C (stereo not drawn) [NSC668036, 9,15-diisopropyl-2,2,6,12-tetramethyl-4,7,10,13-tetraoxo-3,8,14-trioxa-5,11-diazahexadec an-16-oic acid] | 27 mM | 0.035 | fast exchange regime | 114 fold | + | 0.237 mM | inhibited the second axis formation | –
2 | COC(=O)C(CON)C(=O)NC(=O)C(N)CON (stereo not drawn) [NSC119132, methyl 3-((2-amino-3-(aminooxy)propanoyl)amino)-2-((aminooxy)methyl)-3-oxopropanoate] | – | – | – | – | – | – | – | non-binders; also recorded: do not bind to the PDZ domain
3 | CC(O)C(N)C(=O)NCC(=O)NCC(=O)O (stereo not drawn) [NSC344681, ((((2-amino-3-hydroxybutanoyl)amino)acetyl)amino)acetic acid] (H-[ξT]-Gly-Gly-OH) | – | – | – | – | – | – | – | non-binders; also recorded: do not bind to the PDZ domain
